Data set [1] relates to Glycine max. The data set can be described thus: Inhibition of soybean lipoxygenase using arachidonic acid as substrate at 4 uM. An outline of the steps: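 Soybean lipoxygenase-15 screening kit with arachidonic acid as substrate and H2O2 as lipoxygenating agent in 0.1 M Tris-HCl, pH 7.4. Values are % inhibition, means of duplicate determinations, Student t-test.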
Data set [2] in a line: Cytotoxicity against mouse […] cells after 48 hrs by MTT assay. Format: cell-based. A digest of the protocol: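 J774 macrophages in DMEM (4 mM L-glutamine, 10% heat-inactivated FBS) were seeded at 1 × 10^5 cells/well and grown for 48 h at 37 °C, 5% CO2. They were then exposed to compounds at 25–400 µM for 48 h. MTT (0.1 mg/mL final) was added for 3 h, formazan was dissolved in DMSO/glycine buffer pH 10.5, and absorbance was read at 560 nm to give an IC50.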
(Tetrazolium assays rely on reduction of a dye to a coloured formazan, in cell work by metabolically active cells.)

Data set [3] deals with HT-29. The data set can be described thus: Pro-inflammatory activity in NFkappaB-GFP transfected human HT-29 cells at 25 to 400 uM after 24 hrs by propidium iodide staining-based flow cytometric analysis. In kind it is ADME, cell-based. As to conditions: ht-29, 24 h. A digest of the protocol:
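Reporter HT-29-NF-κB-hrGFP cells given compound alone, without TNF-α, for 18–24 h at 37 °C after the same 2 h pre-incubation. GFP-positive live (propidium iodide-excluding) cells counted by flow cytometry; IL-8 in supernatant measured by bead-based flow cytometry.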
For orientation: In flow cytometry, cells or beads pass a laser one at a time.

Data set [4] relates to HT-29. The data set can be described thus: Inhibition of TNFalpha-induced NF-kappaB activation expressed in human HT-29 cells coexpressing hrGFP at 100 uM after 24 hrs by propidium iodide staining-based flow cytometric analysis relative to control. In kind it is cell-based. An outline of the steps: (§1)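 HT-29 cells stably expressing NF-κB-driven hrGFP given compound (DMSO <0.5%) for 2 h at the maximum non-cytotoxic concentration, then TNF-α at 3 ng/mL final for 18–24 h. Cells trypsinised and stained with propidium iodide; 5000 events gated on FSC/SSC. The %GFP-positive among PI-excluding live cells is normalised to TNF-α/DMSO control, ± SD.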

The subject of data set [5] is HT-29. The data set can be described thus: Inhibition of NF-kappaB activation expressed in human HT-29 cells assessed as inhibition of TNFalpha-stimulated IL8 release at 100 uM after 24 hrs by flow cytometric analysis relative to control. Format: cell-based. A digest of the protocol:
(§2)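 Reporter HT-29-NF-κB-hrGFP cells pretreated 2 h with compound (DMSO <0.5%) at the highest concentration with 100% survival, then stimulated with TNF-α (3 ng/mL final) for 18–24 h at 37 °C. IL-8 in clarified supernatant measured by flow cytometric bead assay (500 events). Expressed as % of TNF-α/DMSO control ± SD; thalidomide as reference.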

Data set [6] concerns HT-29. The data set can be described thus: Inhibition of TNFalpha-induced NF-kappaB activation expressed in human HT-29 cells coexpressing hrGFP at 400 uM after 24 hrs by propidium iodide staining-based flow cytometric analysis relative to control. In kind it is cell-based. A digest of the protocol: as §1
Data set [7] relates to HT-29. Briefly: Inhibition of NF-kappaB activation expressed in human HT-29 cells assessed as inhibition of TNFalpha-stimulated IL8 release at 400 uM after 24 hrs by flow cytometric analysis relative to control. Format: cell-based. A digest of the protocol:
as §2

For data set [8], the system named is HT-29. The data set can be described thus: Inhibition of TNFalpha-induced NF-kappaB activation expressed in human HT-29 cells coexpressing hrGFP at 200 uM after 24 hrs by propidium iodide staining-based flow cytometric analysis relative to control. In kind it is cell-based. An outline of the steps: as §1
In data set [9] the test system is HT-29. The data set can be described thus: Inhibition of NF-kappaB activation expressed in human HT-29 cells assessed as inhibition of TNFalpha-stimulated IL8 release at 200 uM after 24 hrs by flow cytometric analysis relative to control. Format: cell-based. An outline of the steps: as §2
A short description of data set [10]: Cytotoxicity against human HT-29 cells expressing NF-kappaB-hrGFP assessed as highest non-cytotoxic dose for 100% cell survival after 24 hrs by MTT assay. In kind it is cell-based. As to conditions: read-out: Activity. A digest of the protocol:
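HT-29 cells stably carrying pNF-κB-hrGFP, seeded at 0.5 × 10^6/mL in DMEM with 10% FBS, grown 24 h at 37 °C, 5% CO2. Compounds added in DMSO (<0.5% v/v final) at 12.5–400 µM for 24 h. Viability by MTT reduction (2 h), formazan dissolved in DMSO/glycine buffer, read at 560 nm.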

Data set [11] is described as follows: Induction of NO release in 0.1 M Tris-HCl and 0.1 mM DTPA at pH 7.4 measured for 20 mins in presence of cysteine. In kind it is physicochemical. As to conditions: buffer, pH 7.4, 20 min. A digest of the protocol: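 Electrochemical NO detection with an ISO-NOP sensor. Compounds in DMSO added to 0.1 M Tris-HCl, 0.1 mM DTPA at pH 7.4 or 8.3. Cysteine (300 or 100 µM) added and NO recorded for 20 min at 25 or 37 °C; compound:Cys ratio 1:1 at 25 °C, with 3:1 and 37 °C runs also made.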

For data set [12], the system named is HT-29. Briefly: Inhibition of TNF-alpha-induced NFkappaB activation expressed in human HT-29 cells coexpressing hrGFP at 20 uM after 24 hrs by propidium iodide staining-based flow cytometric analysis relative to control. Format: cell-based. An outline of the steps:
as §1

The subject of data set [13] is HT-29. Briefly: Inhibition of NF-kappaB activation expressed in human HT-29 cells assessed as inhibition of TNFalpha-stimulated IL8 release at 20 uM after 24 hrs by flow cytometric analysis relative to control. Format: cell-based. A digest of the protocol: as §2
The subject of data set [14] is HT-29. The data set can be described thus: Inhibition of TNF-alpha-induced NFkappaB activation expressed in human HT-29 cells coexpressing hrGFP at 25 uM after 24 hrs by propidium iodide staining-based flow cytometric analysis relative to control. In kind it is cell-based. A digest of the protocol:
as §1

The subject of data set [15] is Glycine max. Briefly: Inhibition of soybean lipoxygenase using arachidonic acid as substrate at 50 uM. A digest of the protocol:
(§3)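 Soybean 15-lipoxygenase kit assay, arachidonic acid substrate, H2O2 as lipoxygenating agent in 0.1 M Tris-HCl pH 7.4. Single-point screen at 50 µM. IC50 found by varying concentration over 10–100 µM. Quercetin at 4 µM as positive control; duplicate means; Student t-test.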

Data set [16] is described as follows: Inhibition of soybean lipoxygenase using arachidonic acid as substrate. Also on record: species or system Glycine max. A digest of the protocol:
as §3

The test system of data set [17] is HT-29. Briefly: Inhibition of NF-kappaB activation expressed in human HT-29 cells assessed as inhibition of TNFalpha-stimulated IL8 release at 25 uM after 24 hrs by flow cytometric analysis relative to control. In kind it is cell-based. An outline of the steps:
as §2

Each structure is given as a SMILES string.

Broadly, the inhibition is the drop in the measured response relative to a control, in per cent. Regarding `O=c1c(O)c(-c2ccc(O)c(O)c2)oc2cc(O)cc(O)c12`, the inhibition in the data set on Glycine max [1] came to 35%.

Usually IC50 stands for the midpoint of a concentration-inhibition curve. A lower IC50 goes with greater potency. `O=C1CCC(N2C(=O)c3ccccc3C2=O)C(=O)N1` (configuration not stated) [THALIDOMIDE]: in [2], the IC50 is more than 400 µM. The Activity entry with HT-29 [3] is “Non-toxic”. The NF-kappaB activity (% of TNF-alpha control) in the data set on HT-29 [4] came to 126%. In addition, the inhibition worked out at 63% in the data set with HT-29 [5], 57% in the data set with HT-29 [7], 114% in the data set with HT-29 [8] and 77% in the data set on HT-29 [9]. Also, the NF-kappaB activity (GFP-positive cells), % of TNF-alpha control with HT-29 [6] was 116%. Moreover, in [10], the MNTC at 24 h is 100 µM.

For `O=S(=O)(c1ccccc1)c1no[n+]([O-])c1S(=O)(=O)c1ccccc1`, the Activity in [11] is reported as 3700 nM/min; in the data set on HT-29 [3], “Non-toxic”. In addition, the inhibition in the data set with HT-29 [12] and with HT-29 [13] was 6% in each case. For the same compound, in data set [10], the MNTC at 24 h stood at 20 µM.

In the case of `O=C(N/N=C/c1c(-c2ccccc2)no[n+]1[O-])c1cccnc1`, the IC50 in [2] was 195 µM; in [16], more than 100 µM. Besides, the Activity result in the data set with HT-29 [3] is reported as “Non-toxic”. The inhibition in the data set with HT-29 [14] was 114%; in the data set with Glycine max [15], 14%; in the data set on HT-29 [17] it was 138%. In data set [10], the MNTC at 24 h was 25 µM.
